# Results taken from ChEMBL document CHEMBL3259528, “Exploring 5-nitrofuran derivatives against nosocomial pathogens: synthesis, antimicrobial activity and chemometric analysis” (2014).
# The source made the active and inactive calls. The rule behind the calls is not given here.
# How the values were obtained:
# Klebsiella pneumoniae = assay: Antimicrobial activity against Klebsiella pneumoniae ATCC 700603 at 128 uM after 24 to 48 hrs by two-fold broth microdilution method; type: functional, organism-based
# How it was run: (§1)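 Antibacterial microdilution in CAMH, inoculum 0.5 McFarland diluted in saline/CAMH, 35 °C for 18 h, with further reads at 24 and 48 h. Activity is scored at the maximum tested concentration, 128 µM. Triplicate.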
# Staphylococcus aureus [1] = assay: Antimicrobial activity against Staphylococcus aureus ATCC 29213 after 24 to 48 hrs by two-fold broth microdilution method; type: functional
# Enterobacter cloacae = assay: Antimicrobial activity against Enterobacter cloacae ATCC 23355 at 128 uM after 24 to 48 hrs by two-fold broth microdilution method; type: functional, organism-based; how it was run: as §1
# Candida albicans [2] = assay: Antimicrobial activity against Candida albicans ATCC 537Y at 64 uM after 48 hrs by two-fold broth microdilution method; type: functional, organism-based
# How it was run: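 Single top concentration of the antifungal microdilution: RPMI 1640, inoculum 0.5 McFarland diluted in saline/RPMI, 35 °C for 48 h. Activity is judged at the highest tested level, 64 µM. Run in triplicate.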
# Serratia marcescens [3] = assay: Antimicrobial activity against Serratia marcescens ATCC 14576 at 128 uM after 24 to 48 hrs by two-fold broth microdilution method; type: functional, organism-based; how it was run: as §1
# Escherichia coli [4] = assay: Antimicrobial activity against Escherichia coli ATCC 25922 after 24 to 48 hrs by two-fold broth microdilution method; type: functional
# Staphylococcus aureus [5] = assay: Antimicrobial activity against Staphylococcus aureus ATCC 29213 after 18 hrs by modified broth microdilution method; type: functional
# How it was run: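 PGI90, the concentration giving 90% growth inhibition, fitted with an exponential growth curve from at least seven concentrations of the MIC assay. Inhibition % = [(Ac − Ap)/Ac] × 100 from A620 of drug-free control versus drug-treated culture. Checked by a modified broth microdilution (Phase 2).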
# Staphylococcus aureus [6] = assay: Antimicrobial activity against multidrug-resistant Staphylococcus aureus VISA3 […] by two-fold broth microdilution method; type: functional
# Escherichia coli [7] = assay: Antimicrobial activity against Escherichia coli ATCC 25922 at 128 uM after 24 to 48 hrs by two-fold broth microdilution method; type: functional, organism-based; how it was run: as §1
# Enterococcus faecalis = assay: Antimicrobial activity against Enterococcus faecalis ATCC 29212 after 24 to 48 hrs by two-fold broth microdilution method; type: functional
# Candida albicans [8] = assay: Antimicrobial activity against Candida albicans ATCC 537Y after 48 hrs by two-fold broth microdilution method; type: functional
# How it was run: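 Two-fold serial dilutions in RPMI 1640 per CLSI M27-A2. Stocks in DMSO/RPMI 1:20 v/v. Test range 1.0–64 µM. Inoculum set to 0.5 McFarland, then diluted in saline and RPMI 1640. Plates held at 35 °C for 48 h. MIC is the lowest concentration giving prominent growth reduction. Run in triplicate.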
# Serratia marcescens [9] = assay: Antimicrobial activity against Serratia marcescens ATCC 14576 after 24 to 48 hrs by two-fold broth microdilution method; type: functional
MIC (Staphylococcus aureus [1]) [µM],MIC90 (Staphylococcus aureus [1]) [µM],MIC (Escherichia coli [4]) [µM],MIC90 (Escherichia coli [4]) [µM],log(1/MIC>90) (Staphylococcus aureus [5]),MIC (Enterococcus faecalis) [µM],MIC90 (Enterococcus faecalis) [µM],MIC (Candida albicans [8]) [µM],MIC90 (Candida albicans [8]) [µM],MIC (Serratia marcescens [9]) [µM],MIC90 (Serratia marcescens [9]) [µM],Structure (SMILES),Activity (Klebsiella pneumoniae),Activity (Enterobacter cloacae),Activity (Candida albicans [2]),Activity (Serratia marcescens [3]),MIC (Staphylococcus aureus [6]) [µM],Activity (Escherichia coli [7])
8,12.2,,,4.91,,,32,49.9,,,CC(=O)N1N=C(c2ccc(C)cc2)OC1c1ccc([N+](=O)[O-])o1 (centres undefined),inactive,inactive,,inactive,,inactive
4,5.78,32,54.6,5.14,32,57.3,32,44.6,64,90.5,CC(=O)N1N=C(c2ccc([N+](=O)[O-])cc2)OC1c1ccc([N+](=O)[O-])o1 (centres undefined),inactive,inactive,,,,
4,6.29,,,5.13,,,,,,,CC(=O)N1N=C(c2ccc(I)cc2)OC1c1ccc([N+](=O)[O-])o1 (centres undefined),inactive,inactive,inactive,inactive,,inactive
8,15.4,,,4.81,,,32,46,,,CCCc1ccc(C2=NN(C(C)=O)C(c3ccc([N+](=O)[O-])o3)O2)cc1 (centres undefined),inactive,inactive,,inactive,,inactive
2,6.64,32,44.1,5.18,64,71.2,32,57,64,104,O=C(N/N=C/c1ccc([N+](=O)[O-])o1)c1ccc(F)cc1,inactive,inactive,,,,
8,10.9,,,4.96,,,,,,,COc1ccc(C2=NN(C(C)=O)C(c3ccc([N+](=O)[O-])o3)O2)cc1 (centres undefined),inactive,inactive,inactive,inactive,,inactive
4,5.35,64,97.3,5.27,32,40.4,,,64,111,N#Cc1ccc(C(=O)N/N=C/c2ccc([N+](=O)[O-])o2)cc1,inactive,inactive,inactive,,,
8,9.42,,,4.97,8,14.2,32,58.3,,,Cc1ccc(C(=O)N/N=C/c2ccc([N+](=O)[O-])o2)cc1,inactive,inactive,,inactive,,inactive
4,5.28,,,5.28,32,59.8,,,,,CC(C)(C)c1ccc(C(=O)N/N=C/c2ccc([N+](=O)[O-])o2)cc1,inactive,inactive,inactive,inactive,,inactive
4,6.12,64,86.1,5.21,32,31.7,32,42.2,64,85.7,CC(=O)N1N=C(c2ccc(Cl)cc2Cl)OC1c1ccc([N+](=O)[O-])o1 (centres undefined),inactive,inactive,,,,
4,8.93,,,5.05,32,52.9,8,15.8,,,CC(=O)N1N=C(c2ccccc2)OC1c1ccc([N+](=O)[O-])o1 (centres undefined),inactive,inactive,,inactive,,inactive

# The remaining lines, values behind:
Structure (SMILES),MIC (Staphylococcus aureus [1]) [µM],MIC90 (Staphylococcus aureus [1]) [µM],MIC (Escherichia coli [4]) [µM],MIC90 (Escherichia coli [4]) [µM],log(1/MIC>90) (Staphylococcus aureus [5]),MIC (Enterococcus faecalis) [µM],MIC90 (Enterococcus faecalis) [µM],MIC (Candida albicans [8]) [µM],MIC90 (Candida albicans [8]) [µM],MIC (Serratia marcescens [9]) [µM],MIC90 (Serratia marcescens [9]) [µM],Activity (Klebsiella pneumoniae),Activity (Enterobacter cloacae),Activity (Candida albicans [2]),Activity (Serratia marcescens [3]),MIC (Staphylococcus aureus [6]) [µM],Activity (Escherichia coli [7])
CC(=O)N1N=C(c2ccc(Cl)cc2)OC1c1ccc([N+](=O)[O-])o1 (centres undefined),4,5.45,64,88.7,5.26,,,,,,,inactive,inactive,inactive,inactive,4,
CCOc1ccc(C(=O)N/N=C/c2ccc([N+](=O)[O-])o2)cc1,2,3.7,,,5.43,32,34.9,,,,,inactive,inactive,inactive,inactive,,inactive
CCCCc1ccc(C2=NN(C(C)=O)C(c3ccc([N+](=O)[O-])o3)O2)cc1 (centres undefined),16,18.5,,,4.73,,,,,,,inactive,inactive,inactive,inactive,,inactive
CCCCc1ccc(C(=O)N/N=C/c2ccc([N+](=O)[O-])o2)cc1,2,1.8,,,5.74,32,55.9,,,,,inactive,inactive,inactive,inactive,2,inactive
CN[C@H](CC(C)C)C(=O)N[C@H]1C(=O)N[C@@H](CC(N)=O)C(=O)N[C@H]2C(=O)N[C@H]3C(=O)N[C@H](C(=O)N[C@H](C(=O)O)c4cc(O)cc(O)c4-c4cc3ccc4O)[C@H](O)c3ccc(c(Cl)c3)Oc3cc2cc(c3O[C@@H]2O[C@H](CO)[C@@H](O)[C@H](O)[C@H]2O[C@H]2C[C@](C)(N)[C@H](O)[C@H](C)O2)Oc2ccc(cc2Cl)[C@H]1O [VANCOMYCIN],< 20,,,,,,,,,,,,,,,2,
CC(=O)N1N=C(c2ccc(Br)cc2)OC1c1ccc([N+](=O)[O-])o1 (centres undefined),4,5.13,,,5.29,,,,,,,inactive,inactive,inactive,inactive,8,inactive
CCCCOc1ccc(C(=O)N/N=C/c2ccc([N+](=O)[O-])o2)cc1,2,4.14,,,5.38,16,24.1,,,,,inactive,inactive,inactive,inactive,,inactive
CC(=O)N1N=C(c2ccc(C(F)(F)F)cc2)OC1c1ccc([N+](=O)[O-])o1 (centres undefined),4,5.6,,,5.25,,,,,,,inactive,inactive,inactive,inactive,4,inactive
CC(=O)N1N=C(c2ccc(Cl)c(Cl)c2)OC1c1ccc([N+](=O)[O-])o1 (centres undefined),4,4.63,,,5.33,,,,,,,inactive,inactive,inactive,inactive,4,inactive
CC(=O)N1N=C(c2ccc(C#N)cc2)OC1c1ccc([N+](=O)[O-])o1 (centres undefined),2,3.89,32,43.1,5.41,64,75.2,32,47.6,64,96.3,inactive,inactive,,,4,
CCOc1ccc(C2=NN(C(C)=O)C(c3ccc([N+](=O)[O-])o3)O2)cc1 (centres undefined),8,8.14,64,78.6,5.09,,,8,8.39,64,85.7,inactive,inactive,,,,
CCc1ccc(C2=NN(C(C)=O)C(c3ccc([N+](=O)[O-])o3)O2)cc1 (centres undefined),8,10.2,,,4.99,,,32,48.2,,,inactive,inactive,,inactive,,inactive
